What all share (assay type): in vivo, Swiss albino mice
Data set [1] has as its system spatial memory of scopolamine-treated AD mice. The experiment in a line: Morris water-maze test in scopolamine-treated mice. Conditions: for spatial memory (probe test, fifth day): after platform removal, vs scopolamine group; for number of entries in the arm: intranasal 0.5 mg/kg bw; for time to find the hidden acrylic platform: intranasal 0.5 mg/kg bw (EGCG-AA-TRANS 0.25 mg/kg bw each). The method in brief: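 Mice (30 ± 5 g; n = 5/group) were dosed intranasally for 6 days with free or transferosome-loaded test compound at 0.5 mg/kg bw, or 0.25 mg/kg bw of each in the combination. On day 7, scopolamine 0.5 mg/kg bw was given 30 min before trials. Pool 160 cm wide, water 26 cm deep, 22 ± 1 °C; run over 5 days. Quadrant time, arm entries and platform latency recorded; one-way ANOVA with Newman–Keuls.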

The next data set relates to NO levels. The experiment in a line: NO. The following applies: hippocampus tissue homogenate. The method in brief:
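Hippocampus came from mice dosed intranasally for 6 days and challenged with scopolamine (n = 5). Tissue was homogenised in KCl buffer pH 8.0 with protease and phosphatase inhibitors, then spun at 10,000 g for 25 min at 4 °C. The 10% homogenate was mixed with ammonium chloride and Griess reagent, held 37 °C for 90 min, read at 540 nm. Sodium nitrite standards […]; nitrite in μM/mL; one-way ANOVA with Newman–Keuls.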

A short description of data set [2]: Organ distribution and brain pharmacokinetic study. The following applies: brain.
Setting [3] is: Swiss albino, mouse, inhaled or intranasal, 0.5 mg/kg.

Where “and” joins values, the source holds several entries; their conditions need not be identical. Equal values may be shown once.

Results on three molecules are retold here after article PMC11339821 (ACS Omega, 2024).

As a reminder, the AUC(0-t) is the area under the concentration-time curve up to a stated or last time point. A higher AUC(0-t) goes with high exposure. By Cmax is commonly meant the maximum level reached in the sampled fluid or tissue. For orientation: MRT last means the average time that molecules of a dose stay in the body. A word on the Tmax: it is the time at which the peak concentration occurs. As for `O=C1O[C@H]([C@@H](O)CO)C(O)=C1O` [AA, ascorbic acid], in data set [1], the “spatial memory (probe test, fifth day)” value is “improved spatial memory”; the “number of entries in the arm” value was determined as 15 times; the “time to find the hidden acrylic platform” value stood at 38 s. Also, in the data set on NO levels, the NO levels result is “significant decrease in NO levels”. In data set [2] (setting [3]), the AUC(0-t) was found to be 1.061 ± 0.000654 µg·h/mL, the maximum concentration (Cmax) came out at 0.85503 ± 0.000654 µg/mL, the MRT last was 1.98 ± 0.121 h and the Tmax amounted to 2.12 ± 0.871 h.
Regarding `CN1[C@@H]2C[C@@H](OC(=O)[C@H](CO)c3ccccc3)C[C@H]1[C@@H]1O[C@@H]12` [scopolamine, Scopolamine], in data set [1], the “spatial memory (probe test, fifth day)” value is given as “significantly reduced their spatial memory”; the “number of entries in the arm” value was “about 12 times”; the “time to find the hidden acrylic platform” value was 84 s. Moreover, the NO levels entry in the data set with NO levels was “significantly higher”.
As to Epigallocatechin-3-gallate [EGCG], in data set [1], the “spatial memory (probe test, fifth day)” value was “improved spatial memory”; the “number of entries in the arm” value is recorded as 14 times; the “time to find the hidden acrylic platform” value turned out to be 42 s. Further, the NO levels entry with NO levels was “significant decrease in NO levels”. For the same molecule, in data set [2] (mice), the Cmax was determined as 0.00078607 ± 7.84e-07 µg/mL; the “MRT0–24” value is 1.4 ± 0.985 h and 1.412 ± 0.985 h; the Tmax was found to be 1.101 ± 2.871 h.
